Converted amounts (≈) assume the structure as drawn. The source made the active and inactive calls. No cut-off for these calls is given here.
Experiments:
Staphylococcus aureus [1] = assay: Antibacterial activity against Staphylococcus aureus RN4220 containing ORI23::qnr-cat promoter mutant by twofold dilution method; assay type: functional
Outline: (§1)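 Heterologous hosts carrying pORI23 or pORI23::qnr-cat (cat reporter downstream of qnr); MICs of ofloxacin, ciprofloxacin, levofloxacin, sparfloxacin and moxifloxacin by standard twofold dilution. Transformants selected on erythromycin 500 μg/ml plus chloramphenicol 20 μg/ml (E. coli DH10B) or erythromycin 5 μg/ml plus chloramphenicol 5 μg/ml (S. aureus, L. lactis). Blood-supplemented agar for L. lactis.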

Lactococcus lactis [2] = assay: Antibacterial activity against Lactococcus lactis IL-1419 by twofold dilution method; assay type: functional
Outline: (§2)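 Heterologous-expression MIC by standard twofold dilution; L. lactis IL-1419 transformed with pORI23 vector or pORI23::qnr-cat by electroporation, selected on erythromycin 5 μg/ml plus chloramphenicol 5 μg/ml; routine growth at 37°C on TS agar with 10% horse blood.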

Escherichia coli [3] = assay: Antibacterial activity against Escherichia coli DH10B containing ORI23::qnr-cat promoter mutant by twofold dilution method; assay type: functional; conditions: K-12 substr. DH10B; outline: as §1
Lactococcus lactis [4] = assay: Antibacterial activity against Lactococcus lactis IL-1419 containing ORI23::qnr-cat promoter mutant by twofold dilution method; assay type: functional; outline: as §1
Staphylococcus aureus [5] = assay: Antibacterial activity against Staphylococcus aureus RN4220 containing ORI23 promoter by twofold dilution method; assay type: functional; outline: as §1
Staphylococcus aureus [6] = assay: Antibacterial activity against Staphylococcus aureus RN4220 by twofold dilution method; assay type: functional; outline: as §1
Lactococcus lactis [7] = assay: Antibacterial activity against Lactococcus lactis IL-1419 containing ORI23 promoter by twofold dilution method; assay type: functional; outline: as §2
Escherichia coli [8] = assay: Antibacterial activity against Escherichia coli DH10B by twofold dilution method; assay type: functional; conditions: K-12 substr. DH10B; outline: as §1
Escherichia coli [9] = assay: Antibacterial activity against Escherichia coli DH10B containing ORI23 promoter by twofold dilution method; assay type: functional; conditions: K-12 substr. DH10B; outline: as §1
Enterococcus faecalis [10] = assay: Antibacterial activity against Enterococcus faecalis JH2-2-omega-pG1KT/pORI23::qnr-cat mutant with qnr gene complementation by broth microdilution method; assay type: functional
Enterococcus faecalis [11] = assay: Antibacterial activity against Enterococcus faecalis JH2-2 by broth microdilution method; assay type: functional
Enterococcus faecalis [12] = assay: Antibacterial activity against Enterococcus faecalis JH2-2 containing ORI23::qnr-cat promoter mutant overexpressing qnr by broth microdilution method; assay type: functional
Enterococcus faecalis [13] = assay: Antibacterial activity against Enterococcus faecalis JH2-2-omega-pG1KT mutant with inactivated qnr gene by broth microdilution method; assay type: functional
Enterococcus faecalis [14] = assay: Antibacterial activity against Enterococcus faecalis JH2-2 containing ORI23 promoter by broth microdilution method; assay type: functional
Outline: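 Broth microdilution MIC in Mueller-Hinton broth per CA-SFM, three independent experiments; JH2-2 host carrying pORI23 vector. Narrow dilution series: ofloxacin 1–128 μg/ml (1, 1.5, 2 … 8, 16, 32, 64, 128), ciprofloxacin 0.5–64 μg/ml (0.5, 0.75, 1 … 4, 8, 16, 32, 64). Growth at 37°C.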

Enterococcus faecalis [15] = assay: Antibacterial activity against Enterococcus faecalis JH2-2-delta-pG1KT mutant by broth microdilution method; assay type: functional
Escherichia coli [16] = assay: Inhibition of Escherichia coli DNA gyrase-mediated Escherichia coli pBR322 DNA supercoiling at 1 ug/mL by agarose gel electrophoresis
Outline: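 Supercoiling assay: 1 U purified E. coli gyrase with 0.5 μg relaxed pBR322 in 35 mM Tris-HCl pH 7.5, 24 mM KCl, 4 mM MgCl2, 2 mM DTT, 1.8 mM spermidine, 1 mM ATP, 6.5% glycerol, 0.1 mg/ml albumin; drug incubated 1 h 25°C then 30 min 37°C; topoisomers resolved on 1% agarose, ethidium bromide, 16 h at 3.5 V/cm.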

Enterococcus faecalis [17] = assay: microbe, parasite or virus in culture; conditions: ATCC 29212
Escherichia coli [18] = assay: Inhibition of Escherichia coli DNA gyrase-mediated Escherichia coli pBR322 DNA supercoiling at 1 ug/mL in presence of 0.9 uM histidine6-tagged Enterococcus faecalis qnr protein preincubated before compound administration by agarose gel electrophoresis
Outline: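 Dialyzed C-terminal His6-tagged Qnr (from E. coli BL21(DE3), IPTG 1 mM, Ni-NTA purified, 0.9 μM) preincubated with E. coli gyrase 1 h at 25°C before drug; then 1 U gyrase, 0.5 μg relaxed pBR322, buffer with 1 mM ATP, pH 7.5, 37°C 30 min; readout by 1% agarose gel, ethidium bromide.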

Row | Structure (SMILES) | MIC (Staphylococcus aureus [1]) [µg/mL] | MIC (Lactococcus lactis [2]) [µg/mL] | MIC (Escherichia coli [3]) [µg/mL] | MIC (Lactococcus lactis [4]) [µg/mL] | MIC (Staphylococcus aureus [5]) [µg/mL] | MIC (Staphylococcus aureus [6]) [µg/mL] | MIC (Lactococcus lactis [7]) [µg/mL] | MIC (Escherichia coli [8]) [µg/mL] | MIC (Escherichia coli [9]) [µg/mL] | MIC (Enterococcus faecalis [10]) [µg/mL] | MIC (Enterococcus faecalis [11]) [µg/mL] | MIC (Enterococcus faecalis [12]) [µg/mL] | MIC (Enterococcus faecalis [13]) [µg/mL] | MIC (Enterococcus faecalis [14]) [µg/mL] | MIC (Enterococcus faecalis [15]) [µg/mL] | Activity (Escherichia coli [16]) | MIC (Enterococcus faecalis [17]) [µg/mL] | Activity (Escherichia coli [18])
1 | C[C@H]1COc2c(N3CCN(C)CC3)c(F)cc3c(=O)c(C(=O)O)cn1c23.C[C@H]1COc2c(N3CCN(C)CC3)c(F)cc3c(=O)c(C(=O)O)cn1c23.O [LEVOFLOXACIN] | 1 | 0.5 | 0.125 | 2 | 0.25 | 0.25 | 0.5 | – | – | – | – | – | – | – | – | – | – | –
2 | COc1c(N2C[C@@H]3CCCN[C@@H]3C2)c(F)cc2c(=O)c(C(=O)O)cn(C3CC3)c12 [MOXIFLOXACIN] | 0.25 (≈ 0.623 µM) | 0.25 (≈ 0.623 µM) | 0.032 (≈ 0.0797 µM) | 1 (≈ 2.49 µM) | – | – | 0.25 (≈ 0.623 µM) | 0.002 (≈ 0.00498 µM) | 0.002 (≈ 0.00498 µM) | – | – | – | – | – | – | – | – | –
3 | C[C@@H]1CN(c2c(F)c(N)c3c(=O)c(C(=O)O)cn(C4CC4)c3c2F)C[C@H](C)N1 [SPARFLOXACIN] | 1 (≈ 2.55 µM) | 0.5 (≈ 1.27 µM) | 0.064 (≈ 0.163 µM) | 4 (≈ 10.2 µM) | 0.125 (≈ 0.319 µM) | 0.125 (≈ 0.319 µM) | 0.5 (≈ 1.27 µM) | 0.002 (≈ 0.0051 µM) | 0.004 (≈ 0.0102 µM) | – | – | – | – | – | – | – | – | –
4 | O=C(O)c1cn(C2CC2)c2cc(N3CCNCC3)c(F)cc2c1=O [CIPROFLOXACIN] | 2 (≈ 6.04 µM) | 2 (≈ 6.04 µM) | 0.032 (≈ 0.0966 µM) | – | – | – | 2 (≈ 6.04 µM) | – | – | 8 (≈ 24.1 µM) | 1.5 (≈ 4.53 µM) | 8 (≈ 24.1 µM) | 0.75 (≈ 2.26 µM) | 2 (≈ 6.04 µM) | 1.75 (≈ 5.28 µM) | – | – | –
5 | CC1COc2c(N3CCN(C)CC3)c(F)cc3c(=O)c(C(=O)O)cn1c23 (centres undefined) [OFLOXACIN] | 2 (≈ 5.53 µM) | 1 (≈ 2.77 µM) | 0.125 (≈ 0.346 µM) | 4 (≈ 11.1 µM) | 0.5 (≈ 1.38 µM) | 0.5 (≈ 1.38 µM) | 1 (≈ 2.77 µM) | – | – | 32 (≈ 88.6 µM) | 3 (≈ 8.3 µM) | 32 (≈ 88.6 µM) | 1.5 (≈ 4.15 µM) | 3.5 (≈ 9.69 µM) | 3 (≈ 8.3 µM) | Active | 2 (≈ 5.53 µM) | inactive
